The nature of data set [1]: Plasma clearance in human patient with relapsed solid tumor at 20 mg/m'2, iv administered on days 1, 2, 8, 9, 15 and 16 of 28-day cycle over 2 to 10 mins measured on day 16 of cycle 1 by LC-MS/MS analysis. The data set is classed as ADME, organism-based. In outline:
(§1)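 Patients with relapsed solid tumors (n=3) received carfilzomib IV at 20 mg/m2. Plasma was sampled on Days 1 and 16 of Cycle 1 before dosing, at end of administration, and at 5, 15, 30 min and 1, 2, 4 h after. Samples underwent solid phase extraction and LC-MS/MS with d10-carfilzomib internal standard over 0.100–200 ng/mL. Parameters were derived noncompartmentally (constant IV infusion model) from actual elapsed time from infusion start.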

A short description of data set [2]: Plasma clearance in human patient with relapsed solid tumor at 20 mg/m'2, iv administered over 2 to 10 mins on days 1, 2, 8, 9, 15 and 16 of 28-day cycle measured on day 1 of cycle 1 by LC-MS/MS analysis. The data set is classed as ADME, organism-based. An outline of the steps: as §1
Data set [3] can be described thus: Half life in human patient with relapsed solid tumor at 20 mg/m'2, iv administered on days 1, 2, 8, 9, 15 and 16 of 28-day cycle over 2 to 10 mins measured on day 16 of cycle 1 by LC-MS/MS analysis. As to conditions: in vivo. The data set is classed as ADME, organism-based. In outline: as §1
A short description of data set [4]: AUC infinity in human patient with relapsed solid tumor at 20 mg/m'2, iv administered over 2 to 10 mins on days 1, 2, 8, 9, 15 and 16 of 28-day cycle measured on day 1 of cycle 1 by LC-MS/MS analysis. Type of data set: ADME, organism-based. Further details: route intravenous, time infinity. The conditions noted are these: plasma. In outline:
as §1

Data set [5] is described as follows: AUC last in human patient with relapsed solid tumor at 20 mg/m'2, iv administered on days 1, 2, 8, 9, 15 and 16 of 28-day cycle over 2 to 10 mins measured on day 1 of cycle 1 by LC-MS/MS analysis. The data set is classed as ADME, organism-based. Further details: route intravenous, time 0 - last. As to conditions: plasma. An outline of the steps: as §1
The target of another data set is T1, Cytochrome P450 1A2 (Homo sapiens, UniProt P05177).
T1 sequence (P05177 whole entry): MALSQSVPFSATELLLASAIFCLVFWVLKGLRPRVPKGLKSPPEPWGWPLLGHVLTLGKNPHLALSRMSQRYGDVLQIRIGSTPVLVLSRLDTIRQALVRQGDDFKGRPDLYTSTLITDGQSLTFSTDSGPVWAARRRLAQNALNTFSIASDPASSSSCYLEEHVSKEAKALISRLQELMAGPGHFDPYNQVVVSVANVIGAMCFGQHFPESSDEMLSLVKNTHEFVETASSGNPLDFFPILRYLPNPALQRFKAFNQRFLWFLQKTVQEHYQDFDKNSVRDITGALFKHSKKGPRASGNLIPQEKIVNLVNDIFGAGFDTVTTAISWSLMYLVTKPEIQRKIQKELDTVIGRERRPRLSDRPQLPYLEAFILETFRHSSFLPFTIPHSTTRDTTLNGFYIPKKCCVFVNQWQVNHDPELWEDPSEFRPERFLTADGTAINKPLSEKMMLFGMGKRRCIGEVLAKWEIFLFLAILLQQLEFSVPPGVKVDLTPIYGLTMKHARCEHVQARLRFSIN
The data set can be described thus: Drug metabolism in pooled human hepatocytes assessed as disapperance rate at 1 uM by LC-MS/MS analysis in presence of 30 uM CYP1A2 inhibitor furafylline. The data set is classed as ADME, cell-based, Hepatocyte. An outline of the steps:
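Pooled human hepatocytes in suspension (~0.5 x 10^6 viable cells/mL) were incubated with 1 µM carfilzomib at 37°C under 5% CO2, with or without isoform-selective CYP chemical inhibitors. Reactions were quenched with acetonitrile at 0, 15, 30, 60 and 120 min. Carfilzomib was quantified by non-validated LC-MS/MS after protein precipitation.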

The test system of data set [6] is Plasma. The data set can be described thus: Drug metabolism in plasma of iv dosed human patient with relapsed and refractory hematological malignancies assessed as morpholino-hPhe-Leu metabolite formation administered on days 1, 2, 8, 9, 15 and 16 of 28-day cycle over 2 to 10 mins by LC-MS/MS analysis. The data set is classed as ADME, organism-based. The conditions noted are these: in vivo.

Another data set concerns the target Cytochrome P450 3A (Homo sapiens, UniProt P08684+P20815+Q9HB55+P24462). The data set can be described thus: Decrease in CYP3A activity in rifampin-treated human hepatocytes assessed as 6-betahydroxytestosterone formation using testosterone as substrate at 2.5 uM after 30 mins by LC-MS/MS analysis. Type of data set: ADME, cell-based, Hepatocyte. As to conditions: 0.5 h. In outline: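 Hepatocytes induced 3 days with 20 µM rifampicin were exposed to fresh medium containing 2.5 µM carfilzomib for 30 min and washed once. They were then incubated with testosterone 200 µM, and 6β-hydroxytestosterone was measured by LC-MS/MS.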

Data set [7] can be described thus: Drug excretion in urine of human multiple myeloma patient with normal renal function at 15 mg/m'2, iv on days 1, 2, 8, 9, 15 and 16 of 28-day cycle over 2 to 10 mins by LC-MS/MS analysis relative to total drug dose. The data set is classed as ADME, organism-based. The conditions noted are these: read-out: Drug excretion. In outline: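 Urine was collected 0–5 h and 5–24 h after dosing on Cycle 1 Day 1, with acetonitrile added at 25% of sample volume. Carfilzomib and metabolites were quantified by LC-MS/MS (carfilzomib and M15 4.00–2000 ng/mL, M14 10.0–5000 ng/mL) and expressed as percent of dose.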

The next data set has as its target Cytochrome P450 2D6 (Homo sapiens, UniProt P10635). The data set can be described thus: Inhibition of CYP2D6 in human liver microsomes using dextromethorphan as substrate after 5 mins by LC-MS/MS analysis. The data set is classed as ADME. In outline:
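Pooled HLM from 16 donors were incubated at 37°C in duplicate with carfilzomib 0.01–10 µM and probe substrate at about its Km. Substrates were phenacetin, amodiaquine, diclofenac, S-mephenytoin, dextromethorphan, testosterone and midazolam. Protein was 0.1 mg/mL, or 0.05 mg/mL with midazolam. Reactions ran 5 min without preincubation, then were quenched with acetonitrile. Metabolites were measured by LC-MS/MS relative to 0.5% acetonitrile controls.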

In the next data set the target is CYP3A (Homo sapiens, UniProt P08684+P20815+P24462+Q9HB55). Put plainly: Time-dependent inhibition of CYP3A in human liver microsomes assessed as testosterone 6-hydroxylation using testosterone as substrate by LC-MS/MS analysis. The data set is classed as ADME. As to conditions: probe testosterone (6-hydroxylation). In outline: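 Pooled HLM (16 donors, mixed sex), 37°C, duplicate. IC50: carfilzomib 0.01–10 µM preincubated 30 min, then testosterone near Km (100 µM) at 0.1 mg/mL protein, 5 min, LC-MS/MS, relative to 0.5% acetonitrile control. KI/kinact: 0–8 µM preincubated 0–30 min with 2.5 mg/mL HLM plus NADPH-generating system, diluted 25-fold, testosterone 200 µM for 5 min.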

Data set [8] relates to Plasma. The data set can be described thus: Drug metabolism in plasma of human multiple myeloma patient assessed as morpholino-hPhe-Leu-Phe-Leu-diol metabolite formation at 15 mg/m'2, iv administered as single dose measured within first 30 mins after end of drug infusion by LC-MS/MS analysis. The data set is classed as ADME, organism-based. As to conditions: in vivo, 0.5 h. An outline of the steps: (§2)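 Patients with multiple myeloma received a single 15 mg/m2 carfilzomib dose. Plasma was sampled pre-dose, at end of infusion, at 5, 15, 30 min and at 1, 1.5, 2, 4, 6, 24 h. Samples were protein-precipitated and analyzed by LC-MS/MS (metabolites 0.500–500 ng/mL) with deuterated internal standards.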

Data set [9] has as its system Plasma. The data set can be described thus: Drug metabolism in plasma of human multiple myeloma patient assessed as morpholino-hPhe metabolite formation at 15 mg/m'2, iv administered as single dose measured within first 30 mins after end of drug infusion by LC-MS/MS analysis. The conditions noted are these: in vivo, 0.5 h. The data set is classed as ADME, organism-based. An outline of the steps: as §2

A value given as a limit tells only on which side of the number the result lay.

Chain of Cytochrome P450 2D6 (P10635 whole entry): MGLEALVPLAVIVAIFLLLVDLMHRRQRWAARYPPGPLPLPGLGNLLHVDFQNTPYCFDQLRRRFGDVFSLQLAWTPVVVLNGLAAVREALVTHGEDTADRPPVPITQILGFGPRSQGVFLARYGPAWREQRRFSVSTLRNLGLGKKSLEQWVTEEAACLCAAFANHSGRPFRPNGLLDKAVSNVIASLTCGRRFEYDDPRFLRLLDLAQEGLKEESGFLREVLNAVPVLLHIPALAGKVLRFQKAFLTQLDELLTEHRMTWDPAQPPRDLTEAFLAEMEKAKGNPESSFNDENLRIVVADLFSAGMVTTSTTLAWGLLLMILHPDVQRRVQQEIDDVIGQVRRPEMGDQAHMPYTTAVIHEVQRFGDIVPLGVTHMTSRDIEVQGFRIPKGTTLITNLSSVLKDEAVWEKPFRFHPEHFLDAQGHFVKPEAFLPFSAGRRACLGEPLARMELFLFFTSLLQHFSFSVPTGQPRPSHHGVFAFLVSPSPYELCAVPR

`CC(C)C[C@H](NC(=O)[C@H](CCc1ccccc1)NC(=O)CN1CCOCC1)C(=O)N[C@@H](Cc1ccccc1)C(=O)N[C@@H](CC(C)C)C(=O)[C@@]1(C)CO1` [CARFILZOMIB]: the clearance in [1] is 2270 mL/min; in data set [2], 2430 mL/min. This molecule also showed a half-life in [3] of 1.1 h. This molecule yielded an AUC(0-inf) in data set [4] of 238 ng·h/mL. Also, the AUC(0-t) in data set [5] worked out at 238 ng·h/mL. The Drug metabolism at Cytochrome P450 1A2 was 0.016 min⁻¹; with Plasma [6], “metabolite_detected”; in the data set on Plasma [8], “metabolite_detected”; in the data set on Plasma [9], “metabolite_detected”. In addition, at Cytochrome P450 3A, the “inhibition (INH)” value amounted to 14%. The dose excreted in data set [7] is less than 1%. This molecule also had an IC50 against Cytochrome P450 2D6 greater than 10 µM. Besides, on CYP3A, the Ki is 11 µM. Besides, the kinact at CYP3A was 0.00167 s⁻¹.

Source of the values: ChEMBL document CHEMBL3526139, “Clinical pharmacokinetics, metabolism, and drug-drug interaction of carfilzomib” (Drug Metab Dispos, 2013).
